FXIa inh – factor XIa (human) inhibition; P03951; purified FXIa, Boc-Glu-Ala-Arg-AMC fluorogenic substrate; inhibition, % at 5 µM; actives 0.14% (n = 220,000); AID 798;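 active = inhibition of at least 40%; inactive = inhibition below 40%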;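 also: fluorescence of freed AMC excited at 355 nm; 0% = enzyme without compound and 100% = no enzyme blank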
KLK5 inh – inhibitors of human kallikrein 5 | Q9Y337 | recombinant hK5, fluorogenic AMC substrate cleavage | inhibition, % at 5 µM | actives 0.59% (n = 210,000);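 active = inhibition of 40% or more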;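 also: 0% = enzyme controls without compound and 100% = no-enzyme blanks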
thrombin 1536 – thrombin (human) inhibition. alpha-thrombin, Boc-VPR-AMC fluorogenic substrate cleavage. inhibition, % at 5 µM. actives 0.26% (n = 220,000);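 active = inhibition at or above 40%; inactive = inhibition below 40%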;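 also: 0% = enzyme with no compound and 100% = wells without enzyme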
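System – human alpha-thrombin · Medium – pH 7.5 Tris (50 mM) with NaCl 150 mM, Tween 20 0.05% · Compound – single-point dosing at 5 µM, 0.2% DMSO · Incubation – enzyme reaction carried out at room temperature · Technique – fluorescence of released AMC, ex 355 nm, em 460 nm · Read-out basis – % inhibition of thrombin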
FXIIa inh – factor XIIa (human) inhibition; P00748; purified FXIIa, Boc-QGR-AMC fluorogenic substrate, 2 h; actives 0.3% (n = 220,000); inhibition, % at 5 µM; in the data active = inhibition above about 40%;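 also: 0% = enzyme with no compound and 100% = blank without enzyme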
Wee1 stabilizer – blocks degradation of human Wee1 kinase. HeLa Luc-Wee1K328M stability, luciferase luminescence; 100% = proteasome inhibitor MG132 effect. reporter increase, % at 5 µM. actives 1.2% (n = 220,000). P30291;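 active = activation above the mean of all tested compounds plus 3 SD, set per screening run, cut at about 8.8% in these data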;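 also: cells exposed to compound for 20 h before luminescence read; 0% = DMSO alone and 100% = MG132 at 30 µM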
Target sequence (P30291 whole entry K328M): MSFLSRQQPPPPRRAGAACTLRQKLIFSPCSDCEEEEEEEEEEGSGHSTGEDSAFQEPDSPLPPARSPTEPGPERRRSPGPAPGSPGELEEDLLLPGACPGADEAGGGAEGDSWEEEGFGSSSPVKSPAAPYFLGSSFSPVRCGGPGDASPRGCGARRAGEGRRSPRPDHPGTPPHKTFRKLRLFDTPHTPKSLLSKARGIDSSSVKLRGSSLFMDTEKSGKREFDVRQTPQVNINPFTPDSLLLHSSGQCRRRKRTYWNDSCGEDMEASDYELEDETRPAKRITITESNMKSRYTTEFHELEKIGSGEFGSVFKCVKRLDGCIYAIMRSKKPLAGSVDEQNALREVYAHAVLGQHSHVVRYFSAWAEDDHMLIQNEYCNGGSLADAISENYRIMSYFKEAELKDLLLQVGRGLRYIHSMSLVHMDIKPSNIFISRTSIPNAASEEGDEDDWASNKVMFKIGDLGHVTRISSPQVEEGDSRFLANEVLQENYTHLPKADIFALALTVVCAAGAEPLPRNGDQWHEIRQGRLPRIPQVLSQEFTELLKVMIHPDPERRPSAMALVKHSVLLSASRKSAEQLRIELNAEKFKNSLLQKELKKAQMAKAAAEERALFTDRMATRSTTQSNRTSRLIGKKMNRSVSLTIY
An asterisk follows results filed as active; . = no result given. Compounds with a hit are over-represented: about 2.2% of the library has one in this group of screens.

SMILES	FXIa inh	KLK5 inh	thrombin 1536	FXIIa inh	Wee1 stabilizer
COc1cc(-n2c(=O)c3ccccc3n(Cc3cc(=O)n4ccccc4n3)c2=O)cc(OC)c1OC	11	-17	-3	6	-3
Cc1ccc(/C=c2\sc3nc(-c4ccco4)nn3c2=O)o1	3	1	3	8	0
CCOc1ccc(OCC)c(NC(=O)C2CCCN(S(=O)(=O)c3c(C)n[nH]c3C)C2)c1 (stereo not given)	4	-1	1	11	-1
Cc1nnc(NC(=O)c2ccc3c(c2)OCO3)s1	1	-5	-2	8	11*
O=C1c2cccc3cccc(c23)C(=O)N1CCc1ccccc1	-1	8	1	7	1
CCN1CCN(C(=O)CN2C(=O)c3cccc4cccc2c34)CC1	5	4	1	13	1
COc1ccc(-c2ccc(-c3noc(-c4cccc(OC)c4)n3)c(OC)n2)cc1	-6	60*	-1	-10	3
N#Cc1cn(-c2ccccc2)nc1-c1ccc2c(c1)OCCO2	2	-3	0	7	5
CCCCCCCc1c(O)nc(SCCN(C)C)[nH]c1=O	69*	21	7	33	-2
Cc1nc2cc(Cl)c(Cl)cc2n1CCCO	-4	0	-1	6	10*
O=C(N/N=C/c1ccccc1)c1cc(=O)[nH]c2ccccc12	-13	16	-9	-1	-2
Cc1nn2c(NCCCN3CCOCC3)c3c(nc2c1-c1ccccc1)CCC3	3	-25	1	18	-2
N#Cc1c(N)nc2c3c(sc(=N)c2c1N)NC(=O)CC3c1c(F)cccc1Cl (stereo not given)	5	68*	23	15	3
C=CCn1c(SCC(=O)Nc2nc(C)cs2)nnc1C(NC(=O)c1ccccc1)C(C)C (stereo not given)	4	51*	18	15	1
COCc1cc(=O)n2[nH]c(-c3cccs3)cc2n1	-2	-10	-12	3	-4
O=C(/C=C/c1ccccc1)N1CCN(CCN2C(=O)c3cccc4cccc(c34)C2=O)CC1	9	-1	3	9	9.8*
CCOc1ccc(C2CC(=O)N(Nc3ccc([N+](=O)[O-])cc3[N+](=O)[O-])C2=O)cc1 (stereo not given)	15	21	45*	18	1
Cc1[nH]c(=O)[nH]c(=O)c1/C=N/NC(=O)[C@H](C)N	18	52*	25	40	4
CCC(C)(C(=O)NC1CCCCC1)N(Cc1ccco1)C(=O)c1ccccn1 (stereo not given)	20	-22	2	54*	-1
COC(C/C=C/[C@@H](O)COCc1ccccc1)OC	28	46*	17	37	.
CCc1ccc2[nH]c(C(=O)Nc3ccc4c(c3)OCO4)cc2c1	7	8	3	8	-1
COc1cc(C(=O)O/N=C2/C=C(C)C(=O)C=C2C)cc(OC)c1OC	0	-6	-2	60*	0
CC(C)CCN1CCN(Cc2cccn2-c2cccnc2)CC1CCO (stereo not given)	-3	-1	-8	7	-3
COc1ccc(-c2nnc(NC(=O)Cc3ccccc3)s2)c(OC)c1	-12	52*	0	6	-3
O=C(NCc1ccccc1)C1CCN(S(=O)(=O)N2CCCCCC2)CC1	3	-21	1	10	9.5*
SMILES	FXIa inh	KLK5 inh	thrombin 1536	FXIIa inh	Wee1 stabilizer
CC1(C)CC(=O)c2cnc(NC(=O)CCc3ccccc3)nc2C1	12	86*	14	26	-1
CC1=NN(c2nc(-c3ccccc3)cs2)C(=O)C1	2	19	5	-4	-2
O=C(Cn1nnc2ccccc2c1=O)N[C@H](C(=O)O)c1ccccc1	-1	-1	-4	0	1
C=CCCCCCCCCC(=O)NNC1CC(=O)N(c2ccccc2)C1=O (stereo not given)	0	-3	-5	6	-1
CC(C)N(Cc1ccccc1)C(=S)NC1CCCCC1	42*	21	3	102*	0
CC(NC(=O)c1ccccc1)C(c1cccs1)N1CCOCC1 (stereo not given)	-3	-14	-10	5	-2
COc1ccc(-n2ncc3c(N4CCC(C(N)=O)CC4)ncnc32)cc1	1	-15	0	9	2
CCCCCn1c(CN2CCCCC2CC)nc2c1c(=O)n(C)c(=O)n2C (stereo not given)	.	.	.	.	11*
O=C1OC(Nc2ccc(F)c([N+](=O)[O-])c2)c2ccccc21 (stereo not given)	44*	26	50*	26	3
O=C(COC(=O)C(Cc1ccccc1)NC(=O)c1ccc(Cl)cc1)c1ccc(Cl)cc1 (stereo not given)	7	-18	3	7	-2
C=C(C)C(=O)Nc1cccc(C2=NOC3(C2)C[C@H](C(N)=O)N(C(=O)CC)C3)c1 (stereo not given in full)	36	28	17	55*	.
CCCCN(C)C(=O)c1cc2cc3cc(OC)ccc3nc2o1	-2	1	-4	-6	10*
CCNS(=O)(=O)c1ccc2c(c1)n(C)c(=O)n2C	-11	-19	16	-2	-1
CCC(=O)N/C(=N/c1nc(C)cc(C)n1)Nc1ccccc1	8	7	4	12	0
COC(=O)c1cc(C(=O)OCC(=O)Nc2ccccc2OC(F)F)cc([N+](=O)[O-])c1	-1	-9	-6	4	4
COc1ccc(S(=O)(=O)CCc2nnc(NC(=O)c3cccs3)s2)cc1	0	1	77*	22	0
O=C(OCC(=O)c1c[nH]c2ccccc12)C1=COCCO1	7	0	-1	7	11*
Cc1onc(-c2ccccc2)c1-c1ccnn1S(=O)(=O)c1ccc(Cl)cc1	7	3	-3	8	10*
COCC(C)n1c(SCC(=O)c2cc(C)n(C)c2C)nc2ccccc2c1=O (stereo not given)	-4	-1	-9	.	4
COc1cc([N+](=O)[O-])ccc1NC(=O)C[n+]1ccccc1	5	-8	-1	13	-1
Cc1ccc(S(=O)(=O)N2CCN(C(=O)N3CCOCC3)C2c2ccc(N(C)C)cc2)cc1 (stereo not given)	3	8	3	11	14*
COc1ccc(C(=O)N[C@H](C(=O)OCc2cc(=O)oc3cc(C)ccc23)C(C)C)cc1	14	4	-1	15	-1
CCn1c2ccccc2c2cc(NC(=O)CSc3nccc(=O)[nH]3)ccc21	3	4	-12	9	4
O=C(CN1C(=O)CC(c2ccccc2)S(=O)(=O)c2ccccc21)N1CCCCC1 (stereo not given)	-7	-15	0	0	1
O=C(CCCn1c(=S)[nH]c2cc3c(cc2c1=O)OCO3)N1CCN(c2ccccc2)CC1	15	130*	26	20	0
SMILES	FXIa inh	KLK5 inh	thrombin 1536	FXIIa inh	Wee1 stabilizer
CCn1ncc(C2=NOC(C(=O)Nc3c(C)n(C)n(-c4ccccc4)c3=O)C2)c1C (stereo not given)	5	60*	39	6	0
O=C(Nc1ccc(C(=O)OC[C@@H]2CCCN3CCCC[C@H]23)cc1)c1cccc(Br)c1	1	-19	-3	3	-1
CCc1ccccc1N/C(=N\S(=O)(=O)c1ccccc1)C(F)(F)F	6	-21	-4	14	10*
Cc1cc(C)nc(NS(=O)(=O)c2ccc(NC(=O)CN3C(=O)C4CC=CCC4C3=O)cc2)n1 (stereo not given)	-5	-13	1	1	0
O=C(CCSCCC(=O)Nc1ccccc1F)Nc1ccccc1F	4	-8	-3	11	-1
COc1ccc(-c2[nH]nc3c2C(c2ccsc2)C(C#N)=C(N)O3)cc1 (stereo not given)	-3	81*	4	-1	-3

Compound activity as filed in PubChem.
